Results reported in ChEMBL document CHEMBL1122905, “4-Deoxypyrido[1',2':1,2]imidazo[5,4-c]rifamycin SV derivatives. A new series of semisynthetic rifamycins with high antibacterial activity and low gastroenteric absorption” (1985).
≈ marks a conversion by molar mass, not a printed value.

How the values were obtained:
Klebsiella pneumoniae = assay: Antimicrobial activity derived as minimum inhibitory concentration are determined using brain-heart infusion medium against Klebsiella Pneumoniae Ottaviani; format: functional
Outline: (§1)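 Broth dilution in brain-heart infusion. Inoculum 10^6 cells/mL. MIC taken as the lowest antibiotic concentration preventing visible growth after 24 h at 35 °C.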

Salmonella paratyphi = assay: Antimicrobial activity derived as minimum inhibitory concentration are determined using brain-heart infusion medium against Salmonella paratyphi B0248 K(Sclavo); format: functional, Salmonella enterica subsp. enterica serovar Paratyphi A; conditions: Salmonella enterica
Outline: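 Broth dilution in brain-heart infusion. Inoculum 10^6 cells/mL. Incubated 24 h at 35 °C. MIC taken as the lowest antibiotic concentration that prevented visible growth.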

Staphylococcus aureus [1] = assay: Antimicrobial activity derived as minimum inhibitory concentration are determined using brain-heart infusion medium against Staphylococcus aureus 209 P(FDA); format: functional; outline: as §1
Pseudomonas aeruginosa = assay: Antimicrobial activity derived as minimum inhibitory concentration are determined using brain-heart infusion medium against Pseudomonas aeruginosa ATCC 10145; format: functional; outline: as §1
Staphylococcus aureus [2] = assay: Effective dose against Staphylococcus aureus in mice for subcutaneous administration.; format: functional; conditions: sc
Staphylococcus aureus [3] = assay: Effective dose against Staphylococcus aureus in mice for peroral administration.; format: functional; conditions: po
Escherichia coli = assay: Antimicrobial activity derived as minimum inhibitory concentration are determined using brain-heart infusion medium against Escherichia coli ML/35.; format: functional; outline: as §1
Staphylococcus aureus [4] = assay: Effective dose against infection of the mice due to Staphylococcus aureus administered perorally; format: functional; conditions: po

SMILES	MIC (Klebsiella pneumoniae)	MIC (Salmonella paratyphi)	MIC (Staphylococcus aureus [1])	MIC (Pseudomonas aeruginosa)	ED50 (Staphylococcus aureus [2])	ED50 (Staphylococcus aureus [3])	MIC (Escherichia coli)	ED50 (Staphylococcus aureus [4])
COC1/C=C/OC2(C)Oc3c(C)c(O)c4c(O)c(c5c([n-]c6cccc[n+]65)c4c3C2=O)NC(=O)/C(C)=C\C=C\C(C)C(O)C(C)C(O)C(C)C(OC(C)=O)C1C (centres undefined)	6 µg/mL (≈ 7.77 µM)	3 µg/mL (≈ 3.89 µM)	< 0.005 µg/mL	6 µg/mL (≈ 7.77 µM)	0.21 mg/kg	10.3 mg/kg	3 µg/mL (≈ 3.89 µM)	
CO[C@H]1/C=C/O[C@@]2(C)Oc3c(C)c(O)c4c(O)c(c(/C=N/N5CCN(C)CC5)c(O)c4c3C2=O)NC(=O)/C(C)=C\C=C\[C@H](C)[C@H](O)[C@@H](C)[C@@H](O)[C@@H](C)[C@H](OC(C)=O)[C@@H]1C [RIFAMPIN]	25 µg/mL (≈ 30.4 µM)	12 µg/mL (≈ 14.6 µM)	< 0.005 µg/mL	12 µg/mL (≈ 14.6 µM)	0.14 mg/kg	0.14 mg/kg	6 µg/mL (≈ 7.29 µM)	
COC1/C=C/OC2(C)Oc3c(C)c(O)c4c(O)c(c5c([n-]c6ccc(OCc7ccccc7)c[n+]65)c4c3C2=O)NC(=O)/C(C)=C\C=C\C(C)C(O)C(C)C(O)C(C)C(OC(C)=O)C1C (centres undefined)	> 50 µg/mL	> 50 µg/mL	< 0.005 µg/mL	50 µg/mL (≈ 56.9 µM)			50 µg/mL (≈ 56.9 µM)	
COC1/C=C/OC2(C)Oc3c(C)c(O)c4c(O)c(c5c([n-]c6c(C)ccc[n+]65)c4c3C2=O)NC(=O)/C(C)=C\C=C\C(C)C(O)C(C)C(O)C(C)C(OC(C)=O)C1C (centres undefined)	6 µg/mL (≈ 7.63 µM)	6 µg/mL (≈ 7.63 µM)	< 0.005 µg/mL	0.7 µg/mL (≈ 0.891 µM)	0.47 mg/kg	> 10 mg/kg	6 µg/mL (≈ 7.63 µM)	
COC1/C=C/OC2(C)Oc3c(C)c(O)c4c(O)c(c5c([n-]c6ccc(C)c[n+]65)c4c3C2=O)NC(=O)/C(C)=C\C=C\C(C)C(O)C(C)C(O)C(C)C(OC(C)=O)C1C (centres undefined)	12 µg/mL (≈ 15.3 µM)	6 µg/mL (≈ 7.63 µM)	< 0.005 µg/mL	3 µg/mL (≈ 3.82 µM)	> 2.5 mg/kg	> 5 mg/kg	6 µg/mL (≈ 7.63 µM)	
COC1/C=C/OC2(C)Oc3c(C)c(O)c4c(O)c(c(-[n+]5ccc(C(C)(C)C)cc5)c(O)c4c3C2=O)NC(=O)/C(C)=C\C=C\C(C)C(O)C(C)C(O)C(C)C(OC(C)=O)C1C.[Br-] (centres undefined)	> 50 µg/mL	> 50 µg/mL	0.01 µg/mL	> 50 µg/mL			> 50 µg/mL	
COC1/C=C/OC2(C)Oc3c(C)c(O)c4c(O)c(c5c([n-]c6c7ccccc7cc[n+]65)c4c3C2=O)NC(=O)/C(C)=C\C=C\C(C)C(O)C(C)C(O)C(C)C(OC(C)=O)C1C (centres undefined)	12 µg/mL (≈ 14.6 µM)	3 µg/mL (≈ 3.65 µM)	< 0.005 µg/mL	0.7 µg/mL (≈ 0.852 µM)	0.81 mg/kg	2.22 mg/kg	12 µg/mL (≈ 14.6 µM)	
COC1/C=C/OC2(C)Oc3c(C)c(O)c4c(O)c(c5c([n-]c6cc(C)cc[n+]65)c4c3C2=O)NC(=O)/C(C)=C\C=C\C(C)C(O)C(C)C(O)C(C)C(OC(C)=O)C1C (centres undefined)	25 µg/mL (≈ 31.8 µM)	6 µg/mL (≈ 7.63 µM)	< 0.005 µg/mL	15 µg/mL (≈ 19.1 µM)			6 µg/mL (≈ 7.63 µM)	> 10 mg/kg
COC(=O)c1ccc[n+](-c2c3c(O)c4c(O)c(C)c5c(c4c2O)C(=O)C(C)(O/C=C/C(OC)C(C)C(OC(C)=O)C(C)C(O)C(C)C(O)C(C)/C=C/C=C(/C)C(=O)N3)O5)c1.[Br-] (centres undefined)	> 50 µg/mL	25 µg/mL	0.07 µg/mL	> 50 µg/mL			> 50 µg/mL	
COC1/C=C/OC2(C)Oc3c(C)c(O)c4c(O)c(c(-[n+]5ccccc5)c(O)c4c3C2=O)NC(=O)/C(C)=C\C=C\C(C)C(O)C(C)C(O)C(C)C(OC(C)=O)C1C.[Br-] (centres undefined)	> 50 µg/mL	50 µg/mL	0.005 µg/mL	12 µg/mL		> 20 mg/kg	> 50 µg/mL	
CC[N+](CC)(CC)c1c2c(O)c3c(O)c(C)c4c(c3c1O)C(=O)C(C)(O/C=C/C(OC)C(C)C(OC(C)=O)C(C)C(O)C(C)C(O)C(C)/C=C/C=C(/C)C(=O)N2)O4.[Br-] (centres undefined)	50 µg/mL	25 µg/mL	0.005 µg/mL	12 µg/mL		> 20 mg/kg	> 50 µg/mL	
COC1/C=C/OC2(C)Oc3c(C)c(O)c4c(O)c(c(-[n+]5cccc(C(N)=O)c5)c(O)c4c3C2=O)NC(=O)/C(C)=C\C=C\C(C)C(O)C(C)C(O)C(C)C(OC(C)=O)C1C.[Br-] (centres undefined)	> 50 µg/mL	> 50 µg/mL	0.1 µg/mL	> 50 µg/mL		> 20 mg/kg	> 50 µg/mL	
